The source made the active and inactive calls. The rule behind the calls is not given here.
Experiments:
Calvarial cell [1] = test: Induction of osteoblast differentiation in rat Calvarial cells assessed as increase in alkaline phosphatase activity at 10^-12 to 10^-6 M by spectrophotometry; assay type: functional, cell-based
Procedure, shortened: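 Rat calvarial osteoblasts trypsinized at 70–80% confluence (0.02% trypsin-EDTA). 2 × 10³ cells seeded in α-MEM with 10% FBS plus 50 µg/ml ascorbate and 10 mM glycerophosphate. Exposed to 10^-12 to 10^-6 M for 48 h; isoformononetin 10^-8 M as positive control. Total ALP read at 405 nm with PNPP 10 mmol/L in diethanolamine buffer (1 mol/L, pH 9.8), 0.5 mmol/L MgCl₂. Mean SEM, n = 6.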

[2] = (§1) Induction of osteogenic activity in rat Calvarial cells assessed as fold increase in Runx-2 gene expression after 48 hrs by qPCR relative to untreated control; assay type: functional, Calvarial cell
Procedure, shortened: (§2)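 Osteoblasts cultured with or without compound for 48 h, then qPCR. Cycling: 95 °C 5 min, then 40 cycles of 94 °C 2 min, 62 °C 30 s annealing/extension and 72 °C 30 s. Normalized to GAPDH. Compared with vehicle-treated cells; mean SEM, n = 3.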

Calvarial cell [3] = test: (§3) Induction of osteogenic activity in rat Calvarial cells assessed as fold increase in BMP-2 gene expression after 48 hrs by qPCR relative to untreated control; assay type: functional; procedure, shortened: as §2
Calvarial cell [4] = test: (§4) Induction of osteogenic activity in rat Calvarial cells assessed as fold increase in OCN gene expression after 48 hrs by qPCR relative to untreated control; assay type: functional; procedure, shortened: as §2
Calvarial cell [5] = test: as §1; assay type: functional; procedure, shortened: as §2
[6] = as §3; assay type: functional, Calvarial cell; procedure, shortened: as §2
[7] = as §4; assay type: functional, Calvarial cell; procedure, shortened: as §2

Structure (SMILES): O=c1c(-c2ccccc2)c(CO)oc2cc(O)ccc12
- Activity (Calvarial cell [1]): Active
- fold change (FC) [2]: 6.5
- Activity (Calvarial cell [3]): inactive
- Activity (Calvarial cell [4]): inactive

Structure (SMILES): O=c1c(-c2ccccc2)c(CO)oc2ccccc12
- Activity (Calvarial cell [1]): Active
- Activity (Calvarial cell [5]): inactive
- fold change (FC) [6]: 2.5
- Activity (Calvarial cell [4]): inactive

Structure (SMILES): COc1ccc(-c2c(CO)oc3ccccc3c2=O)c(O)c1
- Activity (Calvarial cell [1]): Active
- fold change (FC) [2]: 8
- fold change (FC) [6]: 2
- fold change (FC) [7]: 2

Structure (SMILES): COc1ccc(-c2c(CO)oc3cc(O)ccc3c2=O)cc1
- Activity (Calvarial cell [1]): Active
- Activity (Calvarial cell [5]): inactive
- Activity (Calvarial cell [3]): inactive
- Activity (Calvarial cell [4]): inactive

Source: ChEMBL document CHEMBL1681735, “One step synthesis of 2-hydroxymethylisoflavone and their osteogenic activity” (2011)
